The results in this text go back to ChEMBL document CHEMBL1828630, “Design, synthesis and vasorelaxant evaluation of novel coumarin-pyrimidine hybrids” (Bioorg Med Chem, 2011).

pIC50: −log10 of the molar value.

For the first experiment, the system named is Aorta. Briefly: Vasorelaxant activity in Wistar rat thoracic aortic ring assessed as inhibition of norepinephrine hydrochloride-induced contraction treated after noradrenaline challenge. The class given is functional, tissue-based.
Settings: not given; call rule not given here
In a few lines:
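Aortic ring preparations held under resting tension below 2 g and allowed to stabilise for 2 h. Contraction to norepinephrine hydrochloride (10^-6 M) was recorded before and after exposure to increasing concentrations of test compound. Tension was measured isometrically. Compounds were taken from 0.01 M DMSO stocks, and DMSO-alone controls were run at matching concentrations. Activity was reported as IC50.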
`COc1ccc2ccc(=O)oc2c1C(=O)/C=C/c1ccc(C)cc1`: the IC50 result is listed as “Not Active”.
As to `Cc1cc(-c2ccccc2)nc(Nc2ccc3oc(=O)ccc3c2)n1`, the IC50 result is given as “Not Active”.
`COc1ccc2ccc(=O)oc2c1-c1cc(-c2ccc([N+](=O)[O-])cc2)nc(N)n1`: the IC50 result is listed as “Not Active”.

The experiment is the same for the next values; noted with them: Rattus norvegicus, Wistar, Aorta; read-out: IC50.
Take `COc1ccc2ccc(=O)oc2c1C(=O)/C=C/c1ccc(C(F)(F)F)cc1`: the pIC50 – broadly, the IC50 on a negative log10 scale, so that one unit is a factor of ten – was 3.43.
Still for that read-out and setting: with `N/C(=N/O)c1c(N)nc(Nc2ccc3oc(=O)ccc3c2)nc1-c1ccccc1` the figure was 3.33.
Consider `Cc1cc(=O)[nH]c(Nc2ccc3oc(=O)ccc3c2)n1`, for which the pIC50 was 3.15.
As to `Cc1cc(Cl)nc(Nc2ccc3oc(=O)ccc3c2)n1`, the pIC50 is 3.33.
The same measure, in the same setting: as for `Cc1nc(Nc2ccc3oc(=O)ccc3c2)nc(Cl)c1CCCl`, the figure is 3.15; as for `Nc1ccc2oc(=O)ccc2c1`, 3.27.
On the same count and under the same terms, with `COc1ccc2ccc(=O)oc2c1-c1cc(-c2ccc(C)cc2)nc(N)n1` the figure was 3.03.
As to `COc1ccc2ccc(=O)oc2c1-c1cc(-c2ccc(C)o2)nc(N)n1`, the pIC50 was 2.91.
On the same count and under the same terms, with `CCN(CC)c1ccc(-c2nc(Nc3ccc4oc(=O)ccc4c3)[nH]c(=O)c2C#N)cc1` the figure was 3.38.
The same measure, in the same setting: with `COc1ccc2ccc(=O)oc2c1C(=O)/C=C/c1ccc(C)o1` the figure was 3.25.
On the same count and under the same terms, with `O=c1ccc2cc(Nc3nc(Cl)cc(Cl)n3)ccc2o1` the figure was 3.34; with `COc1ccc2ccc(=O)oc2c1C(=O)/C=C/c1ccc([N+](=O)[O-])cc1`, 3.15.
For `COc1ccc2ccc(=O)oc2c1-c1cc(-c2ccccc2)nc(N)n1`, the pIC50 was 3.10.
The same measure, in the same setting: with `O=c1cc(O)nc(Nc2ccc3oc(=O)ccc3c2)[nH]1` the figure was 3.09; with `COc1ccc2ccc(=O)oc2c1C(=O)/C=C/c1ccccc1`, 3.28.
On to `Cc1cc(C)nc(Nc2ccc3oc(=O)ccc3c2)n1`, for which the pIC50 was 3.39.
Same read-out and setting: with `COc1ccc2ccc(=O)oc2c1-c1cc(-c2ccc(SC)cc2)nc(N)n1` the figure was 2.94.
As for `N/C(=N/O)c1c(-c2ccccc2)nc(Nc2ccc3oc(=O)ccc3c2)[nH]c1=O`, the pIC50 is 3.33.
Still for that read-out and setting: as for `COc1ccc2ccc(=O)oc2c1-c1cc(-c2cccs2)nc(N)n1`, the figure is 3.19; as for `COc1ccc2ccc(=O)oc2c1-c1cc(-c2ccc(C(F)(F)F)cc2)nc(N)n1`, 2.97; as for `CCN(CC)c1cc(C)nc(Nc2ccc3oc(=O)ccc3c2)n1`, 3.31.
On the same count and under the same terms, as for `COc1ccc2ccc(=O)oc2c1C(=O)/C=C/c1cccs1`, the figure is 3.43; as for `N#Cc1c(N)nc(Nc2ccc3oc(=O)ccc3c2)nc1-c1ccccc1`, 3.23.
Consider `N#Cc1c(-c2ccccc2)nc(Nc2ccc3oc(=O)ccc3c2)[nH]c1=O`, for which the pIC50 was 3.26.
As for `COc1cc2nc(N3CCN(C(=O)c4ccco4)CC3)nc(N)c2cc1OC` [PRAZOSIN], the pIC50 is 3.31.
Still for that read-out and setting: with `COc1ccc2ccc(=O)oc2c1C(=O)/C=C/c1ccc(SC)cc1` the figure was 3.15; with `N=C(N)Nc1ccc2oc(=O)ccc2c1`, 3.38; with `COc1ccc2ccc(=O)oc2c1C(C)=O`, 3.32.

The same experiment, now with this note: Rattus norvegicus, Wistar, Aorta; read-out: pIC50 (converted).
In the case of `COc1ccc2ccc(=O)oc2c1-c1cc(-c2ccc(C)cc2)nc(N)n1`, the IC50 was 1070 µM.
For the compound `COc1ccc2ccc(=O)oc2c1-c1cc(-c2ccccc2)nc(N)n1`, the IC50 is 1250 µM.
The same measure, in the same setting: as for `COc1ccc2ccc(=O)oc2c1-c1cc(-c2ccc(SC)cc2)nc(N)n1`, the figure is 876 µM.
